For four compounds, Efficacy, Ke and Activity results are on record in ChEMBL document CHEMBL3232873, “Development of a bioavailable μ opioid receptor (MOPr) agonist, δ opioid receptor (DOPr) antagonist peptide that evokes antinociception without development of acute tolerance” (J Med Chem, 2014).

Molecules are shown by their SMILES. Active and inactive are the calls of the source. *1 amine or outer side, *2 acyl side, *3 side chain or, on linkers, in order; H or OH if unused. Where a SMILES comes first, the peptide text is derived from it. Bridges are numbered along the chain shown (N, C = ends). [ ]: non-standard residue; d: D form. The star is where a group is joined. βGlc = OC[C@H]1O[C@@H](*)[C@H](O)[C@@H](O)[C@@H]1O; Dmt = Cc1cc(O)cc(C)c1C[C@H](N)C(=O)O; dPen = CC(C)(S)[C@@H](N)C(=O)O; Aic = NC1(C(=O)O)Cc2ccccc2C1; CH2CH2 = C(C[*:2])[*:1]

The target of assay [1] is Kappa-type opioid receptor (Homo sapiens) (UniProt P41145). In words: Agonist activity at human kappa opioid receptor expressed in rat C6 cells assessed as stimulation of [35S]-GTPgammaS binding after 1 hr by GF/C filters relative to control. Format: functional, cell-based. (In general: Binding of GTPγS marks nucleotide exchange on a G protein.)
Assay [2] deals with Delta-type opioid receptor (Rattus norvegicus) (UniProt P33533). The assay can be described thus: Antagonist activity at rat delta opioid receptor expressed in rat C6 cells assessed as [35S]-GTPgammaS binding after 1 hr by GF/C filters. The format is functional, cell-based. The gist of the method:
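Membranes (10–20 μg protein/well) from C6 glioma cells stably expressing rat DOPr were incubated 1 h at room temperature in 50 mM Tris-HCl, 100 mM NaCl, 5 mM MgCl2, pH 7.4, with 0.1 nM [35S]GTPγS and 30 μM GDP. Bound label was filtered, washed 10× with cold buffer, and scintillation-counted. Ke was derived by formula using a single peptide concentration. Mean ± SEM, ≥3 assays in duplicate.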

For assay [3] the target is unchanged. The assay can be described thus: Agonist activity at rat delta opioid receptor expressed in rat C6 cells assessed as stimulation of [35S]-GTPgammaS binding after 1 hr by GF/C filters relative to control. Format: functional, cell-based. Put shortly:
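Membranes (10–20 μg protein) from C6 glioma cells stably expressing rat DOPr, incubated 1 h at room temperature in 50 mM Tris-HCl, 100 mM NaCl, 5 mM MgCl2, pH 7.4, with 0.1 nM [35S]GTPγS, 30 μM GDP and varied peptide concentrations. GF/C filtration, scintillation counting. […] At least three assays in duplicate.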

Assay [4] relates to Mus musculus. The assay can be described thus: Antinociceptive effect in C57BL/6 mouse assessed as tail withdrawal latency at 10 mg/kg, ip by warm water tail withdrawal assay relative to 20 secs cutoff time. The format is functional. As to conditions: route intraperitoneal. The gist of the method:
(§1)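 Adult male and female C57BL/6 mice (20–35 g, 8–16 weeks). Saline ip, then baseline latency 30 min later. Cumulative ip doses in saline were given at 30 min intervals, with latency read 30 min after each dose. Tail tip (2–3 cm) placed in 50 °C water; withdrawal or flick latency recorded, 20 s cutoff.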

The subject of assay [5] is Mus musculus. The assay can be described thus: Antinociceptive effect in C57BL/6 mouse assessed as maximum effect at 10 mg/kg, ip after 90 mins followed by treated with second dose measured up to 200 mins by acute tolerance/warm water tail withdrawal assay. Also on record: dose 10 mg/kg. Format: functional, organism-based. Put shortly:
(§2)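 Separate groups of C57BL/6 mice got ip saline or 10 mg/kg compound after baseline, with 50 °C tail-withdrawal latency (20 s cutoff) at 15, 30, 45, 60 and 90 min. At 90–120 min all mice received 10 mg/kg ip, read at 15, 30, 60 and 90 min. AUC over baseline was computed per mouse and averaged by group; naive and pretreated groups compared by t-test.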

The test system of assay [6] is Mus musculus. The assay can be described thus: Antinociceptive effect in C57BL/6 mouse assessed as maximum effect at 10 mg/kg, ip after 90 mins by acute tolerance/warm water tail withdrawal assay. Format: functional, organism-based. On the set-up: dose 10 mg/kg. The gist of the method: as §2
For assay [7], the species on record is Mus musculus. The assay can be described thus: Antinociceptive effect in C57BL/6 mouse assessed as tail withdrawal latency by warm water tail withdrawal assay relative to 20 secs cutoff time. The format is functional, organism-based. The gist of the method:
as §1

Assay [8] relates to Mus musculus. The assay can be described thus: Antinociceptive effect in C57BL/6 mouse assessed as tail withdrawal latency at 10 mg/kg, ip measured between 30 and 60 mins by warm water tail withdrawal assay relative to 20 secs cutoff time. The format is functional, organism-based. Also on record: dose 10 mg/kg.
The subject of assay [9] is Mus musculus. In words: Antinociceptive effect in C57BL/6 mouse assessed as tail withdrawal latency at 10 mg/kg, ip by warm water tail withdrawal assay in presence of 3.2 mg/kg, ip naltrexone nonselective opioid antagonist. Format: functional, organism-based. Put shortly:
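C57BL/6 mice, both sexes. Saline or 3.2 mg/kg naltrexone ip 30 min before 10 mg/kg test compound ip, all in saline. Tail-withdrawal latency in 50 °C water (20 s cutoff) read 30 min after pretreatment and 30 min after test injection.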

Assay [10] relates to Mus musculus. In words: Antinociceptive effect in C57BL/6 mouse assessed as maximum effect at 10 mg/kg, ip after 30 mins by acute tolerance/warm water tail withdrawal assay. The format is functional, organism-based. Also on record: dose 10 mg/kg. Put shortly: as §2
The target in assay [11] is Mu-type opioid receptor (Rattus norvegicus) (UniProt P33535). The assay can be described thus: Agonist activity at rat mu opioid receptor expressed in rat C6 cells assessed as stimulation of [35S]-GTPgammaS binding after 1 hr by GF/C filters relative to control. Format: functional, cell-based. The gist of the method: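 C6 glioma membranes (rat MOPr, stable; 10–20 μg protein) incubated 1 h at room temperature in 50 mM Tris-HCl, 100 mM NaCl, 5 mM MgCl2, pH 7.4, with 0.1 nM [35S]GTPγS, 30 μM GDP and varying peptide concentrations. GF/C filtration, counting. […] EC50 and maximum from nonlinear regression. At least three assays in duplicate.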
Chain of Mu-type opioid receptor (Rattus norvegicus) (P33535 whole entry): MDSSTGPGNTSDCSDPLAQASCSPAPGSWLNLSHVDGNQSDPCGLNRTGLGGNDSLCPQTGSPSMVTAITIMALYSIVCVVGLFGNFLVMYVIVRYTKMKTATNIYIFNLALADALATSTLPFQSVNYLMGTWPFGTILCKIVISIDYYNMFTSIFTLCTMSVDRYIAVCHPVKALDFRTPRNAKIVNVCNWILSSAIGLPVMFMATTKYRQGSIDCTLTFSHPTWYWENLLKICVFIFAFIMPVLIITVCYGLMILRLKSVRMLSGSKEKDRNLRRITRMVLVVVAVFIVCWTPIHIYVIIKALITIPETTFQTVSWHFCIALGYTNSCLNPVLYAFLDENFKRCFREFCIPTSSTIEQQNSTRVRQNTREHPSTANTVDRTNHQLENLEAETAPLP

Chain of Delta-type opioid receptor (Rattus norvegicus) (P33533 whole entry): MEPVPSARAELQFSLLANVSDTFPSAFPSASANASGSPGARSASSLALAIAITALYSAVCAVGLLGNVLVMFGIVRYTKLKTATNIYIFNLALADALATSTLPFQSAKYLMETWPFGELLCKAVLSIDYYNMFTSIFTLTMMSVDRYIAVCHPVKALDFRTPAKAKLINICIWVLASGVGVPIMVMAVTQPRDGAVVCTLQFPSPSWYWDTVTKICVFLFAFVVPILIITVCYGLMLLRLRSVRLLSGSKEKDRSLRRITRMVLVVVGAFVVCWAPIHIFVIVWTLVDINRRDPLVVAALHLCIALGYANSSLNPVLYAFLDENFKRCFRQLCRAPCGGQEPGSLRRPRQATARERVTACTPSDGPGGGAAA
Chain of Kappa-type opioid receptor (Homo sapiens) (P41145 whole entry): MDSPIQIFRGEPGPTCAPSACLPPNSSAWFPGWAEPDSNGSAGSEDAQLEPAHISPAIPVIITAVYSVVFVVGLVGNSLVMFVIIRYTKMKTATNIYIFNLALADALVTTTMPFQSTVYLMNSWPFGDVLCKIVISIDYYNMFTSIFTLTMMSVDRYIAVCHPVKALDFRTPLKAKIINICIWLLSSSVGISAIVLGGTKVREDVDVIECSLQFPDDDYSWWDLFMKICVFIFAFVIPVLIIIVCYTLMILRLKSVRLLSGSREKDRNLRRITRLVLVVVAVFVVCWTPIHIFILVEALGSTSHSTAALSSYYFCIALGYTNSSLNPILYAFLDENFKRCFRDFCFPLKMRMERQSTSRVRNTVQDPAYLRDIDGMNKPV

Take `Cc1cc(O)cc(C)c1C[C@H](N)C(=O)N[C@@H]1CSCCSC(C)(C)[C@H](C(=O)N[C@@H](CO[C@@H]2O[C@H](CO)[C@@H](O)[C@H](O)[C@H]2O)C(N)=O)NC(=O)C2(Cc3ccccc3C2)NC1=O` (H-[Dmt][dC][Aic][dPen]S(βGlc)-NH2; linker 2-4 via CH2CH2): the Efficacy entry in assay [1] and in [3] was “inactive” throughout. In addition, the Ke in assay [2] amounted to 6.1 nM. The Activity with Mus musculus [4] is 80%; in the assay listed under Mus musculus [7] it was “Dose-dependent effect”. Moreover, the result with Mus musculus [5], with Mus musculus [8] and in the assay on Mus musculus [10] was Active. Moreover, the result with Mus musculus [6] and in the assay on Mus musculus [9] was inactive.
Take `Cc1cc(O)cc(C)c1C[C@H](N)C(=O)N[C@@H]1CSCCSC(C)(C)[C@H](C(=O)O)NC(=O)C2(Cc3ccccc3C2)NC1=O` (H-[Dmt][dC][Aic][dPen]-OH; linker 2-4 via CH2CH2): the Efficacy result in [1] and in assay [3] was “inactive” throughout. Further, the Ke in assay [2] is 4.4 nM. The Efficacy in assay [11] was found to be 59%.
`Cc1cc(O)cc(C)c1C[C@H](N)C(=O)N[C@@H]1CSCCSC(C)(C)[C@H](C(=O)N[C@@H](CO)C(N)=O)NC(=O)C2(Cc3ccccc3C2)NC1=O` (H-[Dmt][dC][Aic][dPen]S-NH2; linker 2-4 via CH2CH2): the Efficacy result in [1] and in [3] was “inactive” in each case.
`Cc1cc(O)cc(C)c1C[C@H](N)C(=O)N[C@@H]1CSCCSC(C)(C)[C@H](C(=O)N[C@@H](CO)C(=O)O)NC(=O)C2(Cc3ccccc3C2)NC1=O` (H-[Dmt][dC][Aic][dPen]S-OH; linker 2-4 via CH2CH2): the Efficacy entry in assay [1] and in assay [3] was “inactive” throughout.
